From ChEMBL document CHEMBL1151163, “New chromanone acids with antibacterial activity from Calophyllum brasiliense” (J Nat Prod, 2004)
≈ marks a conversion by molar mass, not a printed value.

How the values were obtained:
[1] = Cytotoxicity against Myosarcoma cells; format: functional, cell-based
Outline: (§1)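 Cytotoxicity followed previously published protocols. KB cells (HeLa-derived, ATCC CCL 17) used podophyllotoxin as the positive control. Jurkat T helper cells (ATCC TIB 152) used helenalin. Myosarcoma cells used aculeatin A.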

Jurkat = experiment: Cytotoxicity against human Jurkat T cells; format: functional, cell-based; outline: as §1
KB = experiment: Cytotoxicity against human KB cells; format: functional, cell-based; outline: as §1
[2] = system: Staphylococcus epidermidis; experiment: Antimicrobial activity against Staphylococcus epidermidis ATCC 12228 by doubling dilution method; format: functional
Outline: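 Twofold serial (doubling) dilution susceptibility test following a previously published protocol, with chloramphenicol as the positive control.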

MIC [2]	SMILES	IC50 [1]	IC50 (Jurkat)	IC50 (KB)
16 µg/mL (≈ 28.5 µM)	C=C(C)[C@@H]1C[C@@H](CC2(CC=C(C)C)C(=O)C(C(CC(=O)O)c3ccccc3)=C3O[C@H](C)[C@@H](C)C(=O)C3=C2O)C1(C)C (relative stereo) [BRASILIENSOPHYLLIC ACID B]	> 20 µg/mL	> 20 µg/mL	> 20 µg/mL
16 µg/mL (≈ 28.5 µM)	C=C(C)[C@@H]1C[C@@H](CC2(CC=C(C)C)C(=O)C3=C(O)[C@@H](C)[C@H](C)OC3=C(C(CC(=O)O)c3ccccc3)C2=O)C1(C)C (relative stereo) [ISOBRASILIENSOPHYLLIC ACID A]	> 20 µg/mL	> 20 µg/mL	> 20 µg/mL
16 µg/mL (≈ 28.5 µM)	C=C(C)[C@@H]1C[C@@H](CC2(CC=C(C)C)C(=O)C(C(CC(=O)O)c3ccccc3)=C3O[C@@H](C)[C@@H](C)C(=O)C3=C2O)C1(C)C (relative stereo) [ISOBRASILIENSOPHYLLIC ACID B]	> 20 µg/mL	> 20 µg/mL	> 20 µg/mL
4 µg/mL (≈ 12.4 µM)	O=C(N[C@H](CO)[C@H](O)c1ccc([N+](=O)[O-])cc1)C(Cl)Cl [CHLORAMPHENICOL]	–	–	–

The next lines start with the compound.

SMILES	MIC [2]	IC50 [1]	IC50 (Jurkat)	IC50 (KB)
C=C(C)[C@@H]1C[C@@H](CC2(CC=C(C)C)C(=O)C3=C(O)[C@@H](C)[C@@H](C)OC3=C(C(CC(=O)O)c3ccccc3)C2=O)C1(C)C (relative stereo) [BRASILIENSOPHYLLIC ACID A]	16 µg/mL (≈ 28.5 µM)	> 20 µg/mL	> 20 µg/mL	> 20 µg/mL
CCCCCCCCCCCCC[C@@H]1C[C@@H](O)C[C@]2(CCC3(C=CC(=O)C=C3)O2)O1 [ACULEATIN A]	–	0.3 µg/mL (≈ 0.717 µM)	–	–
C=C1C(=O)O[C@@H]2C[C@@H](C)[C@@H]3C=CC(=O)[C@@]3(C)[C@@H](O)[C@H]12 [HELENALIN]	–	–	0.03 µg/mL (≈ 0.114 µM)	–
COc1cc([C@@H]2c3cc4c(cc3[C@H](O)[C@H]3COC(=O)[C@H]23)OCO4)cc(OC)c1OC [PODOFILOX]	–	–	–	0.005 µg/mL (≈ 0.0121 µM)
